# Source: PubChem BioAssay (The Scripps Research Institute Molecular Screening Center)
# The list is not random: actives were taken first. Their share in the collection is about 1.3%.
# LYPLA2 counter: blocks human lysophospholipase 2, a PME1 counter-screen; 320,000 compounds, 0.38% hits; inhibition, % at 5.9 µM; recombinant LYPLA2, FP-Rh probe fluorescence polarization;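 active = inhibition above the screen-wide mean plus 3 SD, limit set per campaign, cut at about 26% in these data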;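 also: 0% = LYPLA2 with DMSO and 100% = wells lacking LYPLA2 enzyme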
# PME-1 primary: PME-1 (human) inhibition. inhibition, % at 5.9 µM. 320,000 compounds, 0.53% hits. AID 2130. recombinant PME-1, FP-Rh probe fluorescence polarization;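 active = inhibition above the campaign mean of all compounds plus 3 SD, cut at about 26% in these data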;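 also: competitive labeling of PME-1 active site by serine hydrolase directed probe; 0% = PME-1 with DMSO and 100% = wells lacking PME-1 enzyme; inhibitors block probe labeling so polarization falls and inhibition rises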
# Target sequence (Q9Y570 whole entry, looked up): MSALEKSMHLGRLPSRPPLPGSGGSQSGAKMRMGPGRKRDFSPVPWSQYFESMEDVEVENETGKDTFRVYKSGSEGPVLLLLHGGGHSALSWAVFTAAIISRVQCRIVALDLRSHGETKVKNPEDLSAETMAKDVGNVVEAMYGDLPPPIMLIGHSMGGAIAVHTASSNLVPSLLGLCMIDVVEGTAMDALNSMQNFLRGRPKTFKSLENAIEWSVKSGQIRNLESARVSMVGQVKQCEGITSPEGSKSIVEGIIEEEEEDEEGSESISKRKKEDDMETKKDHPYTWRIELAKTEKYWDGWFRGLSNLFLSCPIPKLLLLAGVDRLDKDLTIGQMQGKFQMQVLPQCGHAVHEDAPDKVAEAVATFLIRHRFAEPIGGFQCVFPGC
# LYPLA1 inh: blocks human lysophospholipase 1, a PME1 counter-screen | recombinant LYPLA1, FP-Rh probe fluorescence polarization | O75608 | 320,000 compounds, 0.16% hits | AID 2174 | inhibition, % at 5.9 µM;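 active = inhibition above the mean of all tested compounds plus 3 SD, set per campaign, cut at about 14% in these data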;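 also: inhibitors block serine hydrolase probe labeling of LYPLA1 so polarization falls; 0% = enzyme with DMSO and 100% = wells lacking LYPLA1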
# Fam108B inh: blocks mouse Fam108B hydrolase in RBBP9 counter-screen; AID 1947; recombinant Fam108B, FP-Rh probe fluorescence polarization; 300,000 compounds, 0.33% hits; inhibition, % at 9.51 µM;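 active = inhibition above the screen mean inhibition plus 3 SD, computed separately per campaign, cut at about 18% in these data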;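 also: inhibitors lower polarization as less probe binds the enzyme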
# RBBP9 inhibitor: blocks human serine hydrolase RBBP9 | O75884 | recombinant RBBP9, FP-Rh probe fluorescence polarization | inhibition, % at 7.94 µM | 220,000 compounds, 0.2% hits | AID 1515;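 active = inhibition above the campaign mean of all tested compounds plus 3 SD, cut at about 14% in these data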;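 also: plate controls were DMSO wells with RBBP9 for no effect and wells lacking RBBP9 protein for full effect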
# Target sequence (O75884 whole entry, looked up): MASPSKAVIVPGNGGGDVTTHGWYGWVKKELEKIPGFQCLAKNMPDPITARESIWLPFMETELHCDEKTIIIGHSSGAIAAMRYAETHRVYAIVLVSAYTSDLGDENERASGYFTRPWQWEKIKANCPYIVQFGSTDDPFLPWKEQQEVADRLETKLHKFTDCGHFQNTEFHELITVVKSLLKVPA
#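 System: RBBP9 protein | Quantity: 2.5 µM RBBP9 dispensing solution, before mixing | Reagent: FP-Rh probe, 375 nM dispensing solution | Timing: Enzyme-compound preincubation 30 min, then probe labeling 45 min, 25 °C | Measured by: Fluorescence polarization | Read-out: % inhibition | Replication: One well per compound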
# PAD4 inh: PAD4 (human) enzyme inhibition | inhibition, % at 6.36 µM | Q9UM07 | recombinant PAD4, RCA probe fluorescence polarization | 330,000 compounds, 0.41% hits | AID 485272;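 active = percent inhibition above a cutoff equal to the mean of all tested compounds plus 3 SD, cut at about 15% in these data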;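 also: 0% = PAD4 with RCA probe and DMSO and 100% = probe without PAD4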
# LYPLA2 conf: counter-screen for PME1 inhibitors: confirmation of human LYPLA2 inhibitors; 1,100 compounds, 72% hits; recombinant LYPLA2, FP-Rh probe fluorescence polarization; inhibition, % at 5.9 µM; AID 2232; shares compounds with LYPLA2 counter;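 active = mean inhibition across replicates above the hit cutoff set in the primary screen, cut at about 26% in these data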;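 also: blocked labeling of the enzyme by serine hydrolase FP-Rh probe lowers polarization; 0% = enzyme with DMSO and 100% = wells lacking LYPLA2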
# LYPLA2 ABPP: LYPLA2 (human) inhibition, late stage results; shares compounds with LYPLA2 counter; inhibition, % at 20 µM; AID 652029; 150 compounds, 30% hits; rhLYPLA2 in mouse brain proteome, gel ABPP FP-Rh;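 active = inhibition of LYPLA2 enzyme probe labeling above about 50%, limit read from the data; inactive = inhibition below that limit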;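 also: loss of FP-Rh probe labeling of the LYPLA2 gel band measured as band density; 0% = DMSO only control band and 100% = blank gel background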
# * = called active by the depositor; · = no result given.
SMILES,LYPLA2 counter,PME-1 primary,LYPLA1 inh,Fam108B inh,RBBP9 inhibitor,PAD4 inh,LYPLA2 conf,others
CC(/C=N/NC(=O)Cn1nnc(N)n1)=C\c1ccc(C(C)C)cc1,62*,-3,-5,1,-7,3,70*,
CCN(CC)CCCN1C(=O)C(=O)/C(=C(/O)c2cnn(-c3ccccc3)c2C)C1c1ccncc1 (stereo not drawn),·,·,·,·,-7,·,·,
Nc1ccc(S(=O)(=O)c2cccc(N)c2)cc1,-1,-3,-3,-1,-5,0,·,
CCN(CC)CCN1C(=O)c2ccccc2NC1c1ccc(Br)cc1 (stereo not drawn),28*,-6,-1,4,-6,-1,-3,
CCOC(=O)c1ccc(NC(=S)N2CCCC2c2ccc(OC)c(OC)c2)cc1 (stereo not drawn),30*,3,0,-5,-11,-1,25,
C/C(=N\NC(=O)c1cc(C)oc1C)c1ccc2ccccc2c1,-10,2,-4,1,·,-7,·,
COc1ccccc1C(=O)NC(CCSC)C(=O)Nc1ccc(C)c(S(=O)(=O)N2CCOCC2)c1 (stereo not drawn),·,·,·,·,·,-1,·,
NS(=O)(=O)c1ccc(CCNC(=O)C(=O)NCC2OCCN2S(=O)(=O)c2ccc(Cl)cc2)cc1 (stereo not drawn),6,3,0,5,·,-2,·,
COc1ccc(-c2noc3c2-c2nc(-c4ccc(C)cc4)sc2CC3)cc1,40*,0,0,-2,·,3,-8,
O=[N+]([O-])c1ccc(Sc2ccccc2)nc1,17,-3,-2,4,-3,-2,·,
Cc1cc(C)cc(C(=O)NC(=S)Nc2ccc(Cc3ccncc3)cc2)c1,34*,-8,-2,-12,-7,-2,41*,
CC(C)C(=O)Nc1nnc(SCC(=O)NCc2cccs2)s1,8,-5,7,-4,-5,-1,·,
Cc1cc(=O)oc2cc(Oc3ccc(C(N)=O)cc3[N+](=O)[O-])ccc12,33*,5,4,6,4,-2,26*,
Cc1cccc2cc(C#N)c(SCC#N)nc12,-8,31*,-1,4,-5,-2,·,
COC(=O)C(Nc1ccccc1Cl)(c1cc(C)c(O)c(C)c1)C(F)(F)F (stereo not drawn),2,1,2,2,-4,-5,·,
NC(=O)c1ccc(Oc2ccc(C(N)=O)cc2)cc1,-2,-5,0,-1,-2,1,·,
Cc1ccc(S(=O)(=O)N(C)C)cc1NC(=O)COC(=O)/C(=C/c1ccc(F)cc1)c1cccs1,-16,-5,-11,-8,-18,0,·,
CCC(=O)N1CCc2cc(Br)cc(S(=O)(=O)N(C)c3ccc(OC)cc3OC)c21,-3,4,-3,3,-7,-3,·,
CC(=O)Nc1ccc(SCC(=O)c2cc(C)n(C)c2C)cc1,-1,-11,-1,8,4,1,·,
CN1CCN(c2cc(N3CCN(C(=O)c4ccco4)CC3)c3c4c(onc24)-c2ccccc2C3=O)CC1,1,11,1,7,·,-4,·,
O=C(C1CCN(S(=O)(=O)c2cccs2)CC1)N1CCN(c2ccccc2)CC1,8,14,1,3,-3,0,·,
CCOC(=O)C1CCN(C2=NC(=O)/C(=C/c3ccc(Cl)cc3)S2)CC1,31*,4,4,-2,·,6,35*,
O=S(=O)(Nc1ccc(N=Nc2ccccc2)cc1)c1ccccc1,-10,-1,-6,1,4,-2,·,
Cc1nn(C)c(C)c1CN(C)C(=O)c1cc2n(n1)C(C(F)(F)F)CC(c1cccs1)N2 (stereo not drawn),26*,0,-1,3,-9,3,10,
Cc1ccc(NC(=O)CN2C(=O)S/C(=C\c3cccn3-c3cccc(C(=O)O)c3)C2=O)cc1C,36*,-11,-9,-2,-4,-2,43*,
SMILES,LYPLA2 counter,PME-1 primary,LYPLA1 inh,Fam108B inh,RBBP9 inhibitor,PAD4 inh,LYPLA2 conf,others
COc1cccc(-c2cc(C(=O)Nc3c(C)nn(Cc4ccccc4C)c3C)no2)c1,45*,-3,6,-1,-11,-3,48*,
O=[N+]([O-])c1ccc(Oc2ccc(F)cc2)c2ccncc12,57*,4,1,-3,12,-12,54*,LYPLA2 ABPP=12
Cc1cccc(NC(=O)CN2C(=O)S/C(=C\c3cccn3-c3cccc(C(=O)O)c3)C2=O)c1,67*,-5,-5,-8,-9,2,63*,LYPLA2 ABPP=94*
CCOc1ccc(N2C(=O)CC(N3CCN(c4ccc(C(=O)c5ccncc5)cc4)CC3)C2=O)cc1 (stereo not drawn),29*,-4,5,4,-5,-3,20,
Cc1cc(C(=O)COc2cccnc2[N+](=O)[O-])c(C)n1-c1ccccc1,11,-1,0,-1,2,2,·,
O=C(O)c1nn(CC(=O)N2CCN(c3ncc(C(F)(F)F)cc3Cl)CC2)c(=O)c2ccccc12,26*,-8,3,-4,·,-3,30*,
COc1cccc(NC(=O)CN2C(=O)CSc3ccc(S(=O)(=O)N4CCOCC4)cc32)c1,49*,3,0,-2,·,-1,45*,
Cc1nc2ccccn2c1CN(C)C(=O)C1CCC(=O)N(Cc2cccc(F)c2)C1 (stereo not drawn),7,10,-2,-1,·,1,·,
COc1cccc(NC(=O)CN2C(=O)COc3ccc(S(=O)(=O)N4CCCCCC4)cc32)c1,35*,-8,1,0,·,-1,38*,
COc1ccc(NC(=S)N2CCN(c3ccc([N+](=O)[O-])cc3)CC2)cc1OC,36*,5,14,5,-1,-2,29*,
COc1ccc(OC)c(CC(=O)Nc2cc(S(=O)(=O)N3CCCCC3)ccc2C)c1,1,17,-3,·,·,-1,·,
Cc1ccc(C)c(N2C(=O)c3ccc(C(=O)OCC(=O)c4c(N)n(C)c(=O)n(C)c4=O)cc3C2=O)c1,26*,0,-1,-4,-1,-1,44*,
O=C(c1ccc(N2CCN(C3CC(=O)N(c4ccc(F)cc4)C3=O)CC2)cc1)c1cccnc1 (stereo not drawn),35*,1,6,2,-6,1,32*,
CC(C)N(C(=O)[C@H]1C[C@H](CC(=O)NCCN2CCOCC2)C(=O)N2CCc3c([nH]c4cc(CCC(=O)N(C)C)ccc34)[C@]12C)C(C)C,·,·,·,·,·,1,·,
CCn1c(=O)c(C(=O)CN2CCN(Cc3ccc4c(c3)OCO4)CC2)c(N)n(Cc2ccccc2)c1=O,26*,0,5,-4,-5,4,24,
CCC(C)Nc1nc(N)c([N+](=O)[O-])c(Nc2ccccc2OC)n1 (stereo not drawn),-11,11,-6,-4,-4,-2,·,
COc1ccccc1-c1nnc(SCC(=O)NC2CC2)n1C,6,2,1,·,·,-6,·,
O=C(C1CCN(c2nnc(-n3cccc3)s2)CC1)N1CCN(Cc2ccc3c(c2)OCO3)CC1,34*,-2,4,1,-4,-4,46*,
